Measurements as given in ChEMBL document CHEMBL3046103, “Antifungal synergistic effect of scopoletin, a hydroxycoumarin isolated from Melia azedarach L. fruits” (J Agric Food Chem, 2005).

Tests used:
Fusarium verticillioides [1] = experiment: Antifungal activity against Fusarium verticillioides assessed as growth inhibition by broth microdilution method
Fusarium incarnatum [2] = experiment: Antifungal activity against Fusarium incarnatum assessed as growth inhibition by broth microdilution method; format: functional, organism-based
Fusarium incarnatum [3] = experiment: Antifungal activity against Fusarium incarnatum assessed as growth inhibition at 1 mg/mL by broth microdilution method; format: functional; conditions: read-out: GI
Fusarium [4] = experiment: Antifungal activity against Fusarium fusiformis assessed as growth inhibition by broth microdilution method; format: functional, organism-based
Fusarium [5] = experiment: Antifungal activity against Fusarium fusiformis assessed as growth inhibition at 1 mg/mL by broth microdilution method; format: functional
Fusarium verticillioides [6] = experiment: Antifungal activity against Fusarium verticillioides assessed as growth inhibition at 1 mg/mL by broth microdilution method; format: functional
In short: (§1)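 F. verticillioides strain M-7075, a maize isolate, was kept as a monosporic culture on V8 juice medium. Four-day-old spores were suspended at 10^5 spores/mL in glucose-mineral salts medium. Compound in filter-sterilized DMSO (final ≤2-4%) was tested at 0.10–1.70 mg/mL, in duplicate, alongside DMSO and untreated controls. Germination relative to control mycelial growth (100%) was scored visually by inverted microscope. MIC was the lowest concentration giving complete inhibition, and IC50 came from probit analysis.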

Fusarium verticillioides [7] = experiment: Antifungal activity against Fusarium verticillioides assessed as growth inhibition by broth microdilution method; format: functional, organism-based
In short: as §1

Q: `COc1cc(C=O)ccc1O` [VANILLIN] was tested. Which MIC (Fusarium verticillioides [1]) did it give?
A: 600 µg/mL

Q: `COc1cc2ccc(=O)oc2cc1O` [SCOPOLETIN] was tested. Which IC50 (Fusarium incarnatum [2]) did it give?
A: 470 µg/mL

Q: What about the inhibition of growth at 1000 µg/mL (Fusarium incarnatum [3]) of the same compound?
A: 66.2%

Q: What about the IC50 (Fusarium [4]) of the same compound?
A: 820 µg/mL

Q: What about the inhibition at 1000 µg/mL (Fusarium [5]) of the same compound?
A: 51.8%

Q: And the inhibition at 1000 µg/mL (Fusarium verticillioides [6])?
A: 90%

Q: And the IC50 (Fusarium verticillioides [7])?
A: 730 µg/mL

Q: What about the MIC (Fusarium verticillioides [7]) of the same compound?
A: 1500 µg/mL

Q: With `COc1cc(C2OCC3C(c4ccc(O)c(OC)c4)OCC23)ccc1O` (racemic) [(+/-)-PINORESINOL] as the compound, how does the MIC (Fusarium verticillioides [1]) read?
A: 1000 µg/mL

Q: Which MIC (Fusarium verticillioides [1]) does the source give for `COc1cc(/C=C/C=O)ccc1O` [CONIFERYL ALDEHYDE] here?
A: 400 µg/mL
